DENV2 CPE rescue: protects cells from dengue virus 2 cytopathic effect | AID 651640 | DENV2-infected cells, cytopathic effect rescue, plate reader | CPE inhibition, % at 9.99 µM | 350,000 compounds, 1.7% hits; in the data active = CPE inhibition above about 20%, passing the limit was not always enough; inconclusive = no clear call, values can overlap the other calls; tested in BHK-21 cells;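 note: 0% = median of neutral control wells and 100% = median of positive control wells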
E-sel inducer: induces E-selectin expression in human endothelial cells. P16581. HUVEC E-selectin immunofluorescence imaging; normalized: neutral wells 0, TNF-alpha wells 100. activation, % at 7.58 µM. 260,000 compounds, 0.37% hits;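 active = mean E-selectin-positive cell signal at least 10% of the positive control, reached in at least 60% of replicates, without over 20% cell loss; inconclusive = no rule given, readout overlaps actives, possibly toxicity-flagged; inactive = the rest, including those meeting only one limit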
Target sequence (P16581 whole entry, looked up): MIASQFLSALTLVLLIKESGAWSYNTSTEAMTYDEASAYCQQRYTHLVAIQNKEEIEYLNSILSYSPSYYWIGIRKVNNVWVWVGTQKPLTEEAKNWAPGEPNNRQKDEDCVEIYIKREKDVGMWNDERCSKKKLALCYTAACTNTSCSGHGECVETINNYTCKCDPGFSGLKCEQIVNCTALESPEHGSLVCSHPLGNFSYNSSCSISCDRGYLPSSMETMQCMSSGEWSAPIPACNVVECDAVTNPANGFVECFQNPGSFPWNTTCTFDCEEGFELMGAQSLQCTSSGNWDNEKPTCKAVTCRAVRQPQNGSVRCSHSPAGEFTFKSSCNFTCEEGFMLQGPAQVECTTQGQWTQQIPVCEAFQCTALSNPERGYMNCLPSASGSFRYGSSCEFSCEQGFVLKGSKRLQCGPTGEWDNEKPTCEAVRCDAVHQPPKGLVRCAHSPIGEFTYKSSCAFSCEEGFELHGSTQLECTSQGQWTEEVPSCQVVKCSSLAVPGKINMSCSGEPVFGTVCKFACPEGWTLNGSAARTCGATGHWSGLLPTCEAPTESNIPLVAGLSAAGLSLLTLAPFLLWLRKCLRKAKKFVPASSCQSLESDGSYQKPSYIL
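Material: HUVEC primary endothelial cells; Amount: 3,000 cells per well; Dosing: single concentration; Medium: EGM-2 growth medium on 0.1% gelatin-coated wells; Read-out basis: percent E-selectin-positive cells; Signal: immunofluorescence imaging; Control set: TNF-alpha, DMSO.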
SIRT5 block: blocks human SIRT5 desuccinylation of peptide. AID 652115. inhibition, % at 15 µM. Purified SirT5, succinyl-peptide AMC, trypsin-coupled fluorescence. Q9NXA8. 330,000 compounds, 1.1% hits; in the data active = inhibition above about 15%; inconclusive = no clear call, values can overlap the other calls
Active calls of the source: *. An excerpt weighted towards active compounds, which were near 2.9% of everything screened.

Screening C[C@H]1CN([C@@H](C)CO)C(=O)Cc2cc(NC(=O)Cc3ccccc3)ccc2O[C@H]1CN(C)Cc1ccc(C(=O)Nc2ccccc2N)cc1 returned DENV2 CPE rescue -7.4, E-sel inducer 7.2 and SIRT5 block 0.8.
Screening Cc1ccc(S(=O)(=O)N(C)C[C@H]2Oc3c(NC(=O)Nc4cccc5ccccc45)cccc3C(=O)N([C@H](C)CO)C[C@@H]2C)cc1 returned DENV2 CPE rescue 34.7*, E-sel inducer 0.0 and SIRT5 block 8.8.
Cc1ccc(C(=O)N(CCN2CCCCC2)CC2CCCN(C3CCCC3)C2)s1 (configuration not stated) was read as DENV2 CPE rescue 2.9, E-sel inducer 0.4 and SIRT5 block -1.9.
For O=C(Nc1cccc(-n2cnnn2)c1)C1CCCN(Cc2cccc(C(F)(F)F)c2)C1 (configuration not stated) the results were DENV2 CPE rescue -5.8, E-sel inducer 0.1 and SIRT5 block 1.8.
For Cc1ccc(S(=O)(=O)Nc2ccc3c(c2)CC(=O)N([C@@H](C)CO)C[C@@H](C)[C@@H](CN(C)C(=O)NC2CCCCC2)O3)cc1 the results were DENV2 CPE rescue 4.5, E-sel inducer -0.1 and SIRT5 block -0.3.
`CC(=O)c1c(C)[nH]c(C(=O)CSc2nnc(N)s2)c1C` gave DENV2 CPE rescue -5.1 and SIRT5 block -2.5.
C[C@@H]1CN([C@@H](C)CO)C(=O)c2cc(NC(=O)Nc3ccc(F)cc3)ccc2O[C@H]1CN(C)S(=O)(=O)c1ccc(Cl)cc1 was read as DENV2 CPE rescue -12.3, E-sel inducer 1.7 and SIRT5 block 8.1.
COC(=O)C1=C(C)N(C)C(=NCc2ccc(C(F)(F)F)cc2)NC1c1ccccc1C(F)(F)F (configuration not stated) was read as DENV2 CPE rescue -13.6, E-sel inducer -0.1 and SIRT5 block 1.3.
O=C(C1CC1)N1CC[C@@H]2[C@H](CO)Nc3ccc(-c4cccc(F)c4)cc3[C@@H]21 was read as DENV2 CPE rescue 11.1, E-sel inducer 0.3 and SIRT5 block 4.0.
Screening O=C(NNC(=O)C12CC3CC(CC(C3)C1)C2)c1cccc([N+](=O)[O-])c1 returned DENV2 CPE rescue 20.3* and SIRT5 block -5.2.
For CN1CCN(C2CN(Cc3cn(Cc4ccccc4C(F)(F)F)nn3)S(=O)(=O)C2)CC1 (configuration not stated) the results were DENV2 CPE rescue -5.5, E-sel inducer -0.1 and SIRT5 block -1.9.
O=C(c1ccc2c(c1)OCO2)N1CC2(C1)[C@H](c1ccccc1)[C@H](CO)N2C(=O)C1CC1 was read as DENV2 CPE rescue 38.2*, E-sel inducer 0.1 and SIRT5 block -4.8.
For CCCc1nc2c(C)cc(Br)cn2c1Cc1ccc(OC)cc1C the results were DENV2 CPE rescue 20.6* and SIRT5 block -1.4.
`Cc1ccc(S(=O)(=O)Nc2ccc3c(c2)C(=O)N([C@@H](C)CO)C[C@@H](C)[C@H](CN(C)CC2CCCCC2)OCCCC[C@H](C)O3)cc1` gave DENV2 CPE rescue 19.0, E-sel inducer 0.0 and SIRT5 block -0.6.
C[C@H](CO)N1C[C@H](C)[C@@H](CN(C)C(=O)Nc2ccc3c(c2)OCO3)Oc2ccc(NC(=O)Nc3ccc(F)cc3)cc2CC1=O was read as DENV2 CPE rescue 23.3*, E-sel inducer -1.4 and SIRT5 block -1.3.
Screening CC1=CC(C)(C)Nc2ccccc21 returned DENV2 CPE rescue 28.1*.
For CC(=O)c1ccc(NC(=S)Nc2ccc3cn[nH]c3c2)cc1 the results were DENV2 CPE rescue 1.3 and SIRT5 block 8.8.
For C[C@H](CO)N1C[C@H](C)[C@@H](CN(C)C(=O)C2CCCCC2)Oc2ncc(C#CC3(O)CCCC3)cc2C1=O the results were DENV2 CPE rescue inconclusive, E-sel inducer -0.3 and SIRT5 block 1.3.
Screening C[C@H](CO)N1C[C@H](C)[C@@H](CN(C)C(=O)CC2CC2)Oc2cc(C3=CCCCC3)ccc2S1(=O)=O returned DENV2 CPE rescue -8.2, E-sel inducer 0.0 and SIRT5 block 7.3.
Screening O=C(C[C@H]1CC[C@H]2[C@@H](COC[C@H](O)CN2C(=O)Cc2ccccc2)O1)NC1CCC1 returned DENV2 CPE rescue 37.7*, E-sel inducer 0.0 and SIRT5 block 4.3.
For C[C@@H]1CCCCO[C@H](CN(C)Cc2ccc(Cl)c(Cl)c2)[C@@H](C)CN([C@H](C)CO)C(=O)c2cc(NS(=O)(=O)c3cccs3)ccc2O1 the results were DENV2 CPE rescue 8.4, E-sel inducer 0.1 and SIRT5 block 6.9.

High-throughput results: PubChem BioAssay, Broad Institute
